# Screens: PubChem, several laboratories
# SR-BI HDL uptake: blocks mouse SR-BI lipid uptake from DiI-HDL | inhibition, % at 12.5 µM | AID 488896 | Q61009 | 320,000 tested, 0.96% active | ldlA[mSR-BI] CHO cells, DiI-HDL uptake fluorescence, 3 h;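 active means mean replicate inhibition of at least 70% and a set share of replicates each scoring 70 or more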
# Vif inh: blocks HIV Vif function; HEK293T cells, Vif self-association by quenched fluorescence, imaging, 24 h; 340,000 tested, 0.35% active; inhibition, % at 7.49 µM; AID 602346; in the data active means inhibition above about 50%, passing the limit was not always enough
# PKA-R2B activ: activates the human PKA-R2B holoenzyme complex. P22694+P31323. PKA-R2B holoenzyme dissociation, Cy5-IP20 fluorescence polarization; R2B truncated from residue 108, S112A mutant; 0% DMSO only, 100% 113 µM cGMP. activation, % at 11.4 µM. 340,000 tested, 0.079% active;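 active means activation above a cutoff set at the mean over all compounds plus 3 SD, cut at about 18% in these data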;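 further: higher means more holoenzyme dissociation and a rise in polarization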
# Target sequence (P31323 whole entry, looked up, other chains not shown, the tested form may be a part): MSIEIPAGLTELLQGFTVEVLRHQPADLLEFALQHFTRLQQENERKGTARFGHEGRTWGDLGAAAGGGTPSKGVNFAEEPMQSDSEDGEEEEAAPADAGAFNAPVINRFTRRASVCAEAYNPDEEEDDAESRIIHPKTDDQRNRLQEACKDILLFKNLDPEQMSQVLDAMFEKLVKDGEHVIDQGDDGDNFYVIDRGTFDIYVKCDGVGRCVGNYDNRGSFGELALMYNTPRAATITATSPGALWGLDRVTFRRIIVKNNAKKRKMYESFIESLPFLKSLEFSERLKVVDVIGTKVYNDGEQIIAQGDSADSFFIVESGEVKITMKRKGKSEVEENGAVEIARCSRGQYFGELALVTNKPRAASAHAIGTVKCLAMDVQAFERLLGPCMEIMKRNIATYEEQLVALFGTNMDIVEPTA
# PKA-R1A act: PKA-R1A complex activation; P00514+P68181; PKA-R1A dissociation, Cy5-IP20 fluorescence polarization; scaled: DMSO 0%, 113 µM cGMP 100%; activation, % at 11.4 µM; 340,000 tested, 0.083% active;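 active means percent activation above the mean of all tested compounds plus 3 SD, cut at about 19% in these data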;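 further: higher means more PKAc released from R1A so a rise in polarization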
# SR-BI uptake up: enhances SR-BI lipid uptake from DiI-HDL; CHO ldlA[mSR-BI] cells, DiI-HDL uptake fluorescence, 3 h; 100 = double the neutral-control signal; activation, % at 12.5 µM; 320,000 tested, 0.096% active;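 active means mean replicate activation of at least 60% and every replicate at or above 60%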
#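 material = CHO ldlA[mSR-BI] cells | medium = Ham's F12 with 0.5% BSA, HEPES 25 mM, pH 7.4 | reagent = fluorescent DiI-HDL, 10 µg/mL final | compound dosing = single-point compound dose | incubation = 3 h, 37 °C | measured by = bottom-read fluorescence, 550/595 nm | measure = HDL uptake via cellular fluorescence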
# R2B FP artifact: counter-screen for PKA-R2B activators: fluorescence polarization artifacts; shares compounds with PKA-R2B activ; FP artifact counterscreen; activation, % at 11.4 µM; 270 tested, 6% active; in the data active means activation above about 20%;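 further: Cy5 labelled IP20 peptide probe with compound but no PKA protein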
# PKA-R2B act conf: PKA-R2B complex activation, confirmation. AID 504797. shares compounds with PKA-R2B activ. fluorescence polarization. 270 tested, 9% active. activation, % at 11.4 µM; in the data active means activation above about 19%
# Target sequence (P31323 whole entry, looked up): as the sequence (P31323 whole entry, looked up, other chains not shown, the tested form may be a part) above
# Numbers stand for hits; i = inactive; ? = inconclusive; nt = no result given. A selection: hits, their analogues and other compounds. The true share with any hit is near 1.4%.
SMILES,SR-BI HDL uptake,Vif inh,PKA-R2B activ,PKA-R1A act,SR-BI uptake up,R2B FP artifact,PKA-R2B act conf
CC1C(=O)Nc2ccccc2N1C(=O)c1ccccc1 (centres undefined),i,i,20,i,i,i,i
CCOC(CCn1ccc(O)c(Cc2ccc(Cl)cc2)c1=O)OCC,i,i,i,i,i,nt,nt
COc1ccc(/C=C2\SC(=O)N(CC(=O)NNC(=O)c3ccccc3O)C2=O)cc1,i,i,20,i,i,i,21
CN(C)c1ccc(CN2CCC(C(=O)NC(c3ccc(Cl)cc3)c3cnccn3)CC2)cc1 (centres undefined),nt,i,nt,nt,nt,nt,nt
CCOc1ccc(N(C)S(=O)(=O)c2c[nH]c(C(=O)OC)c2)cc1,i,i,20,i,i,i,i
COC(=O)C[C@H]1C[C@@H]2c3cc(NC(=O)NC4CCCC4)ccc3O[C@@H]2[C@@H](CO)O1,nt,i,i,i,nt,nt,nt
O=C(/C=C/[C@H]1O[C@@H](n2ccc(=O)[nH]c2=O)[C@H](O)[C@@H]1O)N1CCN(CCc2ccccc2)CC1,nt,i,nt,nt,nt,nt,nt
COc1ccc2c(c1)-c1c(ssc1=S)C(C)(C)N2,i,i,i,i,i,nt,nt
COc1ccccc1NC(=O)C1CCN(C(=O)C2CC(=O)N(c3ccc(C)cc3)C2)CC1 (centres undefined),nt,i,20,i,nt,i,i
O=C(NC1CC1)c1ccc(F)cc1Cl,nt,nt,23,i,nt,i,i
COc1cc2cc(CN(Cc3ccc4c(c3)OCO4)C(=O)c3ccco3)c(=O)[nH]c2cc1OC,i,i,21,i,i,i,i
Cc1cccc(C)c1N1CCN(c2nc(N(C)C)oc(=O)c2C#N)CC1,i,i,20,i,i,i,i
O=c1[nH]nc(SCc2nnc(-c3cccc(Cl)c3)o2)n1C1CCCCC1,i,i,19,i,i,i,i
C=CCNc1nc2c(c(=O)[nH]c(=O)n2C)n1Cc1cccc(C)c1,i,nt,22,i,i,i,i
CC(=O)N(c1ccc(Cl)cc1)c1nc(C)cc(C)c1C#N,i,i,20,i,i,i,i
CCOC(=O)C1CCCN(C(=O)c2cccc(C(F)(F)F)c2)CC1 (centres undefined),nt,i,nt,nt,nt,nt,nt
COCCNC(=O)c1cc(-c2ccc3c(c2)OCO3)on1,i,nt,18,i,i,i,i
O=C(O)c1ccc(N=Nc2c(O)[nH]c3ccc(Br)cc23)cc1,i,i,i,i,i,nt,nt
CC(C)(C)C(=O)Nc1nc(C2CCCN2S(=O)(=O)c2ccc(Cl)cc2)cs1 (centres undefined),i,i,19,i,i,i,i
O=C(COC(=O)c1ccc(F)c(S(=O)(=O)N2CCOCC2)c1)Nc1ccc(Cl)cn1,nt,i,i,i,nt,nt,nt
Cc1ccc(NC(=O)CSc2nnc(Cn3c(=O)sc4ccccc43)n2C)cc1Cl,i,i,i,i,i,nt,nt
Cc1ccnc(NC(=O)c2cccc(NC(=O)c3ccc(Cl)c(Cl)c3)c2)c1,?,i,i,i,i,nt,nt
Cc1cc(NS(=O)(=O)c2ccc(NC(=O)c3cc(-c4cccnc4)nc4ccc(Cl)cc34)cc2)no1,i,i,i,i,i,nt,nt
CCOc1cccc(C(=O)Nc2ccc3oc(Cc4ccc(Cl)cc4)nc3c2)c1,i,56,i,i,i,nt,nt
CC1CCN(C(=O)CSc2nc3c(c(=O)n2C)SCC3)CC1,i,i,24,i,i,i,i
SMILES,SR-BI HDL uptake,Vif inh,PKA-R2B activ,PKA-R1A act,SR-BI uptake up,R2B FP artifact,PKA-R2B act conf
COc1cccc(CNC(=O)c2cc(=O)[nH]c3ccc(S(=O)(=O)N4CCOCC4)cc23)c1,i,i,i,i,i,nt,nt
COc1cc(Cl)c(C)cc1NC(=O)CSc1sc2c(O)cc(=O)[nH]c2c1C#N,i,i,i,i,i,nt,nt
CC(C)CNS(=O)(=O)c1ccc(CCC(=O)NCCC2=CCCCC2)cc1,i,i,i,i,i,nt,nt
CCc1nc2ccc(C(=O)NCCOc3ccc(OC)cc3)cn2c1N(C)CCCc1ccccc1,nt,i,nt,nt,nt,nt,nt
COc1ccc(N2C(=O)C(CN3CCN(C)CC3)C2c2ccccc2)cc1 (centres undefined),i,i,i,i,i,nt,nt
Cn1c(/C(C#N)=C(\O)c2ccc(S(=O)(=O)N3CCCCC3)cc2)nc2ccccc21,i,i,19,i,i,i,i
CCc1nc2c(OCCc3cccc(OC)c3)cccn2c1N(C)C(=O)c1cccs1,nt,i,nt,nt,nt,nt,nt
N#Cc1nc(-c2cccs2)oc1NCC1CCCO1 (centres undefined),i,nt,19,i,i,i,i
COc1cccc(CC(NC(C)=O)C(=O)NC2CCN(C(=O)c3ccncc3)CC2)c1OC (centres undefined),i,i,19,i,i,i,i
CC(Sc1nc2ncc(Cl)cc2[nH]1)C(=O)Nc1ccc(C(N)=O)cc1 (centres undefined),i,i,i,i,i,nt,nt
COc1cccc(NC(=O)CSC(N)=O)c1,i,i,i,i,i,nt,nt
N#Cc1cc([N+](=O)[O-])ccc1NC(=O)COC(=O)C1CCC(=O)N1 (centres undefined),i,i,20,i,i,i,i
COc1ccc(OC)c(-c2nnc3n2N=C(c2ccc(OC)c(OC4CCOC4)c2)CS3)c1 (centres undefined),i,i,19,i,i,i,i
COC(=O)Cc1cc(=O)n2[nH]cnc2n1,i,i,19,i,i,i,i
C/C(CCC1CC(C)(C)OC1=O)=N\NC(N)=S (centres undefined),72.0,i,i,i,i,nt,nt
Cc1ccc(S(=O)Cc2ccc(C(=O)N3CCN(C(=O)c4ccco4)CC3)o2)cc1 (centres undefined),i,i,i,i,i,nt,nt
Cc1ccc(S(=O)(=O)NNC(=O)C2CC=CCC2C(=O)O)cc1 (centres undefined),i,i,21,i,i,i,i
NNC(=O)/C(=C/c1cccs1)NC(=O)c1ccccc1Cl,i,i,i,i,i,nt,nt
CCC(=O)Nc1ccccc1N1CCN(c2ccc(F)cc2)CC1,i,i,19,i,i,i,i
COc1ccc(OC)c(CN2CCN(C(=O)c3cccc(S(=O)(=O)Nc4ccc(C)cc4)c3)CC2)c1,i,i,i,i,i,nt,nt
Cc1cccnc1NC(=O)Nc1cccc(F)c1,nt,i,i,i,nt,nt,nt
